UPR CHOP act: apoptotic UPR (CHOP) activation; 330,000 tested, 0.34% active; CHO-CHOP luciferase reporter, luminescence; percent of tunicamycin response over DMSO baseline; AID 449763; activation, % at 10 µM;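 active = at 10 µM dose, activation of 40% or more, normalized to positive control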
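System: CHO-CHOP luciferase reporter cell line | Buffer or medium: F12 medium containing 10% fetal bovine serum | Doses: One dose, 10 µM in 0.5% DMSO | Times: 6 h compound exposure at 37 °C after overnight seeding | Signal: Luciferase luminescence | Read-out: % activation vs tunicamycin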
UPR XBP1 act: adaptive UPR (XBP1) activation; CHO-XBP1 luciferase reporter, IRE1-XBP1 UPR activation, luminescence; percent of tunicamycin response, DMSO as zero; activation, % at 20 µM; 330,000 tested, 0.33% active;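 active = versus positive control, 20 µM dose yields 30% or more activation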
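Assay system: IRE1-XBP1 luciferase reporter CHO line. Input: 1000 cells/well. Buffer or medium: F12 with 10% serum. Doses: 20 µM, 1% DMSO. Times: overnight seeding at 37 °C, 6 h compound treatment at 37 °C. Technique: Steady-Glo luciferase glow luminescence, 10 min after reagent addition.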
CHOP inhibitor: blocks CHOP induction under ER stress; CHO-K1 CHOP-promoter luciferase, tunicamycin-induced, 15-18 h; 220,000 tested, 3.8% active; inhibition, % at 10 µM;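 active = compounds that reduced the stress-induced luciferase reporter signal by more than about 70% of percent inhibition, limit read from the data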
iPSC survival up: hiPSC single-cell survival enhancement | ATPlite luminescence; 100% = ROCK inhibitor wells, 0% = DMSO | 360,000 tested, 0.044% active | AID 602274 | survival enhancement, % at 20 µM; in the data active = survival enhancement above about 18%;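 note: cells exposed to compounds for 16 hours before the ATP read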
Cardio protect: modulators protecting cardiomyocytes from myocardial damage; H9c2 cardiomyocytes, H2O2 injury protection, ATPLite, 2 h; protection from H2O2 cell death, % at 20 µM; 360,000 tested, 0.63% active; AID 588492;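 active = compounds giving at least 50% protection of heart cells from peroxide-induced death in the single-dose screen, raw or plate-pattern-corrected value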
CHOP UPR conf: apoptotic UPR (CHOP) activation, confirmed; shares compounds with UPR CHOP act; CHO-CHOP cells, CHOP-luciferase reporter luminescence; percent of tunicamycin response, DMSO as zero; activation, % at 10 µM; 1,000 tested, 64% active; AID 463112; in the data active = activation above about 33%
UPR XBP1 confirm: confirmation of adaptive unfolded protein response (XBP1) activators; activation, % at 20 µM; AID 485299; CHO-XBP1 IRE1-XBP1 luciferase reporter, luminescence; shares compounds with UPR XBP1 act; 1,000 tested, 63% active;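 active = reporter signal at least 30% of the positive control's activation in two or more of four replicate wells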
Of the large screens only hits and unclear results are named; the others gave an inactive call (follow-up assays come after a bar, where shown). The sample as a whole holds a higher share of hits than the screen did.

Cc1ccc(C(C[N+](=O)[O-])n2nc(C)cc2C)cc1 (stereo not given)	UPR CHOP act 57, UPR XBP1 act 55 | CHOP UPR conf 83 | UPR XBP1 confirm inactive
CCn1c(O)c(C(C#N)=C2N=c3ccccc3=N2)c2ccccc21	UPR XBP1 act 34 | UPR XBP1 confirm inactive
Cc1sc(NC(=O)c2ccco2)c(C(c2cccnc2)N2CCN(CCO)CC2)c1C (stereo not given)	none
COCc1cn(-c2nc3ccccc3s2)nn1	none (no result: UPR CHOP act, UPR XBP1 act, CHOP inhibitor, Cardio protect)
CCOc1cc(/C=C2/C(=N)N3C=CSC3=NC2=O)ccc1OCCCOc1ccccc1C	UPR CHOP act 78, UPR XBP1 act 265, CHOP inhibitor 85 | CHOP UPR conf 36 | UPR XBP1 confirm 134
CCOC(=O)c1sc(Nc2ccc(F)cc2)nc1C	none
O=c1[nH]c(-c2ccc(-c3cccc(Cl)c3)o2)nc2ccccc12	UPR CHOP act 74, UPR XBP1 act 92 (no result: CHOP inhibitor) | CHOP UPR conf 105 | UPR XBP1 confirm 176
C[C@@H]1CN([C@H](C)CO)C(=O)CCCn2nncc2CO[C@H]1CN(C)S(=O)(=O)c1ccc(Oc2ccccc2)cc1	none (no result: UPR CHOP act, UPR XBP1 act, CHOP inhibitor)
Cc1ccc(C(=O)Cn2c(C(=O)/C=C/c3ccccc3)nc3ccccc32)cc1	UPR CHOP act 249, UPR XBP1 act 32 | CHOP UPR conf 325 | UPR XBP1 confirm 46
COc1ccc(-c2noc(CCC(=O)Nc3cccc(C(=O)NC4CC4)c3)n2)cc1OC	none (no result: UPR CHOP act, UPR XBP1 act, CHOP inhibitor)
CC(=O)Nc1cccc(-c2ccnc3c2CC(C)(C(=O)Nc2ccc(C(C)C)cc2)O3)c1 (stereo not given)	none (no result: UPR CHOP act, UPR XBP1 act, CHOP inhibitor)
Cc1cc(-c2ccccc2)n(-c2ccc(C(N)=O)cc2)n1	none
COc1ccc(OC)c(S(=O)(=O)Nc2ccc3c(c2)OCCO3)c1	none (no result: UPR CHOP act, UPR XBP1 act, CHOP inhibitor)
Cc1cnc(NC(=O)c2cc(S(=O)(=O)N(C)C)ccc2N2CCCC2)s1	UPR CHOP act 96, UPR XBP1 act 98 (no result: CHOP inhibitor) | CHOP UPR conf 105 | UPR XBP1 confirm 87
CCOC(=O)C1=C(C)N=C2SC(C(=O)OC)=CC(=O)N2C1c1ccc(F)cc1 (stereo not given)	UPR XBP1 act 132 | UPR XBP1 confirm 103
N=c1c(-c2nc3ccccc3[nH]2)cc(C(=O)c2ccco2)nn1-c1ccccc1	UPR CHOP act 153, UPR XBP1 act 33 | CHOP UPR conf 148 | UPR XBP1 confirm inactive
CNC(=O)OC1CC2CC1[C@H]1CCCCN1C2=O (stereo not given in full)	none (no result: UPR CHOP act, UPR XBP1 act, CHOP inhibitor, Cardio protect)
COc1ccc(N=c2oc3c(OC)cccc3cc2C(=O)NCc2ccco2)c(OC)c1	UPR CHOP act 172, UPR XBP1 act 74, CHOP inhibitor 89 | CHOP UPR conf 101 | UPR XBP1 confirm inactive
COC(=O)C[C@H](NC(=O)Cn1cnc2c(NCc3ccccc3)ncnc21)C(=O)OC	none (no result: CHOP inhibitor)
CC1(C)Cc2c(cnn2-c2ccccc2)C(=O)/C1=N\NC(=O)c1ccncc1	none (no result: CHOP inhibitor)
CCc1ccc2nc(N(CCCN(C)C)C(=O)c3ccc(S(=O)(=O)N4CCc5ccccc5C4)cc3)sc2c1	UPR CHOP act 41, UPR XBP1 act 59 (no result: CHOP inhibitor) | CHOP UPR conf inactive | UPR XBP1 confirm 59
COc1ccc(OC)c(CN2CCN(C(=O)c3ccc(S(=O)(=O)N4CCCCCC4)cc3)CC2)c1	none (no result: UPR CHOP act, UPR XBP1 act, CHOP inhibitor)
O=C(CSc1ccc2nnc(-c3ccc(Cl)cc3)n2n1)N1CCCc2ccccc21	UPR XBP1 act 50 | UPR XBP1 confirm inactive
CCOC(=O)c1sc(-c2ccccc2)cc1NC(=O)Nc1ccc([N+](=O)[O-])cc1	UPR XBP1 act 199, CHOP inhibitor 91 | UPR XBP1 confirm 163
COc1ccc(-c2cc(C#N)nc(Cl)n2)cc1	UPR XBP1 act 30 | UPR XBP1 confirm inactive
Cc1ccc(C(=O)N2CCC(C(=O)c3ccc(F)cc3)CC2)cc1	none (no result: UPR CHOP act, UPR XBP1 act, CHOP inhibitor)

Screens deposited in PubChem by several laboratories.
